Calls of active or inactive are those of the source. The rule behind the calls is not given here.
Assays:
[1] = molecular target: T1, von Hippel-Lindau disease tumor suppressor/Bromodomain-containing protein 7 (Homo sapiens) (UniProt Q9NPI1+P40337); assay: PROTAC activity at VHL/BRD7 in human Ri-1 cells assessed as remaining BRD7 protein level at 0.1 nM incubated for 8 hrs by Western blot analysis relative to control; assay type: cell-based
[2] = molecular target: T1, von Hippel-Lindau disease tumor suppressor/Bromodomain-containing protein 7 (Homo sapiens); assay: PROTAC activity at VHL/BRD7 in human Ri-1 cells assessed as remaining BRD7 protein level at 1 uM incubated for 2 hrs by Western blot analysis relative to control; assay type: cell-based
[3] = molecular target: T1, von Hippel-Lindau disease tumor suppressor/Bromodomain-containing protein 7 (Homo sapiens); assay: PROTAC activity at VHL/BRD7 in human Ri-1 cells assessed as BRD7 protein degradation in the presence of MLN4924 by Western blot analysis; assay type: cell-based
[4] = molecular target: T1, von Hippel-Lindau disease tumor suppressor/Bromodomain-containing protein 7 (Homo sapiens); assay: PROTAC activity at VHL/BRD7 in human Ri-1 cells assessed as remaining BRD7 protein level at 100 nM incubated for 4 hrs by Western blot analysis relative to control; assay type: cell-based
Outline: (§1)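 Ri-1 cells exposed to compound for the stated time before harvest; BRD9, BRD7 and β-actin measured by Western blot, band intensities quantified and set against DMSO-treated control.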

[5] = molecular target: T1, von Hippel-Lindau disease tumor suppressor/Bromodomain-containing protein 7 (Homo sapiens); assay: PROTAC activity at VHL/BRD7 in human Ri-1 cells assessed as BRD7 protein degradation at 100 nM pre-incubated for 30 mins with VH298 followed by compound addition and measured after 4 hrs by Western blot analysis; assay type: cell-based
A204 = assay: Antiproliferative activity against human A204 cells assessed as inhibition of cell growth incubated for 7 days by CellTiterGlo assay; assay type: functional, cell-based; conditions: A204, 168 h
[6] = molecular target: T1, von Hippel-Lindau disease tumor suppressor/Bromodomain-containing protein 7 (Homo sapiens); assay: PROTAC activity at VHL/BRD7 in human Ri-1 cells assessed as remaining BRD7 protein level at 1 uM incubated for 8 hrs by Western blot analysis relative to control; assay type: cell-based
[7] = Stability in human plasma at 10 uM measured upto 180 mins by UPLC-MS/MS analysis; assay type: ADME, cell-free; conditions: 3 h
[8] = molecular target: T2, von Hippel-Lindau disease tumor suppressor/Bromodomain-containing protein 9 (Homo sapiens) (UniProt Q9H8M2+P40337); assay: PROTAC activity at VHL/BRD9 in human Ri-1 cells assessed as remaining BRD9 protein level at 10000 nM incubated for 2 hrs by Western blot analysis relative to control; assay type: cell-based; outline: as §1
T2 sequence (P40337 whole entry, looked up): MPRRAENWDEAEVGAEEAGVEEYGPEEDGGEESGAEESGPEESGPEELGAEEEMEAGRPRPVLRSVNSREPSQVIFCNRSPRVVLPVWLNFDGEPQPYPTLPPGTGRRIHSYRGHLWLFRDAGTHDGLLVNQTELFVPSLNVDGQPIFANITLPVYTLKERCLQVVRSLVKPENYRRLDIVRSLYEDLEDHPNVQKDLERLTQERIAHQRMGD
T2 sequence (Q9H8M2 whole entry, looked up): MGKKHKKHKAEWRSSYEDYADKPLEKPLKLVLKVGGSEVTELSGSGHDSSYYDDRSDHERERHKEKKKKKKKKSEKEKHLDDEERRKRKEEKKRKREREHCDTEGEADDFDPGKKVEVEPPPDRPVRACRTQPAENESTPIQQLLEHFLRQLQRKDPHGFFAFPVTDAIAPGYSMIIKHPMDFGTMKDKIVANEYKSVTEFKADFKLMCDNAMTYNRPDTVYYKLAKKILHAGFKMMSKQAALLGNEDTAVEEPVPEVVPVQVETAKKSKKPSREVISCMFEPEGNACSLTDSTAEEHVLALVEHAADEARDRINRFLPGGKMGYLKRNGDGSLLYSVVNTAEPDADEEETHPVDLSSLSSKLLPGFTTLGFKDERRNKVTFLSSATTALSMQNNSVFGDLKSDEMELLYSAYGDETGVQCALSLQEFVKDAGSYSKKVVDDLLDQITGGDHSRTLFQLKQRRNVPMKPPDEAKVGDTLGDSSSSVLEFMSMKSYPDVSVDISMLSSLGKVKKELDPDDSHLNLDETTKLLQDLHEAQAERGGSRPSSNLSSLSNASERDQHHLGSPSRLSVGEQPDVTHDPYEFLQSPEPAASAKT

[9] = molecular target: T2, von Hippel-Lindau disease tumor suppressor/Bromodomain-containing protein 9 (Homo sapiens); assay: PROTAC activity at VHL/BRD9 in human Ri-1 cells assessed as remaining BRD9 protein level at 100 nM incubated for 4 hrs by Western blot analysis relative to control; assay type: cell-based; outline: as §1
[10] = Stability in CD-1 mouse liver microsomes at 0.5 uM measured upto 30 mins in the presence of NADPH; assay type: ADME, Microsome; conditions: 0.5 h
[11] = molecular target: T2, von Hippel-Lindau disease tumor suppressor/Bromodomain-containing protein 9 (Homo sapiens); assay: PROTAC activity at VHL/BRD9 in human Ri-1 cells assessed as remaining BRD9 protein level at 1 nM incubated for 2 hrs by Western blot analysis relative to control; assay type: cell-based; outline: as §1
[12] = molecular target: T1, von Hippel-Lindau disease tumor suppressor/Bromodomain-containing protein 7 (Homo sapiens); assay: PROTAC activity at VHL/BRD7 in human HeLa cells assessed as remaining BRD7 protein level at 1 uM incubated for 4 hrs by Western blot analysis relative to control; assay type: cell-based
[13] = molecular target: Von Hippel-Lindau disease tumor suppressor/Elongin B/Elongin C (Homo sapiens) (UniProt P40337+Q15370+Q15369); assay: Negative co-operative binding affinity to 6His-tagged human VHL/ElonginC/ElonginB expressed in Escherichia coli BL21 (DE3) cells assessed as total gibb's free energy change in the presence of BRD9-BD as complex with compound by ITC analysis
Chain of Von Hippel-Lindau disease tumor suppressor/Elongin B/Elongin C (Homo sapiens) (P40337 whole entry, looked up): as the sequence (P40337 whole entry, looked up) above
Chain of Von Hippel-Lindau disease tumor suppressor/Elongin B/Elongin C (Homo sapiens) (Q15369 whole entry, looked up): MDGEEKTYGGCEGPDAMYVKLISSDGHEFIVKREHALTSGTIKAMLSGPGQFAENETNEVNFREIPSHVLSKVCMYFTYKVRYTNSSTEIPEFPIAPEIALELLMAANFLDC
Chain of Von Hippel-Lindau disease tumor suppressor/Elongin B/Elongin C (Homo sapiens) (Q15370 whole entry, looked up): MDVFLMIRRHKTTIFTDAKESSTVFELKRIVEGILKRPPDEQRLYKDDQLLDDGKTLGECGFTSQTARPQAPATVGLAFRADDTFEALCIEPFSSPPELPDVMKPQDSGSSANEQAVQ

[14] = Stability in mouse plasma at 10 uM measured upto 180 mins by UPLC-MS/MS analysis; assay type: ADME, cell-free; conditions: 3 h
[15] = molecular target: T2, von Hippel-Lindau disease tumor suppressor/Bromodomain-containing protein 9 (Homo sapiens); assay: PROTAC activity at VHL/BRD9 in human Ri-1 cells assessed as maximal degradation by Western blot analysis relative to control; assay type: cell-based; outline: as §1
[16] = molecular target: T1, von Hippel-Lindau disease tumor suppressor/Bromodomain-containing protein 7 (Homo sapiens); assay: PROTAC activity at VHL/BRD7 in human Ri-1 cells assessed as BRD7 protein degradation in the presence of MG132 by Western blot analysis; assay type: cell-based
[17] = molecular target: T1, von Hippel-Lindau disease tumor suppressor/Bromodomain-containing protein 7 (Homo sapiens); assay: PROTAC activity at VHL/BRD7 in human Ri-1 cells assessed as remaining BRD7 protein level at 10 nM incubated for 48 hrs by Western blot analysis relative to control; assay type: cell-based; outline: as §1
[18] = molecular target: T2, von Hippel-Lindau disease tumor suppressor/Bromodomain-containing protein 9 (Homo sapiens); assay: PROTAC activity at VHL/BRD9 in human Ri-1 cells assessed as remaining BRD9 protein level at 100 nM incubated for 48 hrs by Western blot analysis relative to control; assay type: cell-based; outline: as §1
[19] = molecular target: T1, von Hippel-Lindau disease tumor suppressor/Bromodomain-containing protein 7 (Homo sapiens); assay: PROTAC activity at VHL/BRD7 in human Ri-1 cells assessed as remaining BRD7 protein level at 10 nM incubated for 24 hrs by Western blot analysis relative to control; assay type: cell-based
[20] = molecular target: T2, von Hippel-Lindau disease tumor suppressor/Bromodomain-containing protein 9 (Homo sapiens); assay: PROTAC activity at VHL/BRD9 in human Ri-1 cells assessed as remaining BRD9 protein level at 1 nM incubated for 8 hrs by Western blot analysis relative to control; assay type: cell-based; outline: as §1
[21] = Stability in human liver microsomes at 0.5 uM measured upto 30 mins in the presence of NADPH; assay type: ADME, Microsome; conditions: 0.5 h
EOL1 = assay: Antiproliferative activity against human EOL1 cells assessed as inhibition of cell growth incubated for 7 days by CellTiterGlo assay; assay type: functional, cell-based; conditions: EOL1, 168 h
[22] = molecular target: T1, von Hippel-Lindau disease tumor suppressor/Bromodomain-containing protein 7 (Homo sapiens); assay: PROTAC activity at VHL/BRD7 in human Ri-1 cells assessed as remaining BRD7 protein level at 1 nM incubated for 2 hrs by Western blot analysis relative to control; assay type: cell-based
[23] = molecular target: T2, von Hippel-Lindau disease tumor suppressor/Bromodomain-containing protein 9 (Homo sapiens); assay: PROTAC activity at VHL/BRD9 in human Ri-1 cells assessed as remaining BRD9 protein level at 100 nM incubated for 1 hrs by Western blot analysis relative to control; assay type: cell-based; outline: as §1
[24] = molecular target: T1, von Hippel-Lindau disease tumor suppressor/Bromodomain-containing protein 7 (Homo sapiens); assay: PROTAC activity at VHL/BRD7 in human Ri-1 cells assessed as remaining BRD7 protein level at 100 nM incubated for 2 hrs by Western blot analysis relative to control; assay type: cell-based; outline: as §1
[25] = molecular target: T2, von Hippel-Lindau disease tumor suppressor/Bromodomain-containing protein 9 (Homo sapiens); assay: PROTAC activity at VHL/HiBiT-tagged BRD9 expressed in HEK293 assessed as BRD9 ubiquitination at 1 uM measured upto 60 mins by NanoBRET assay; assay type: cell-based
[26] = molecular target: T2, von Hippel-Lindau disease tumor suppressor/Bromodomain-containing protein 9 (Homo sapiens); assay: PROTAC activity at VHL/BRD9 in human Ri-1 cells assessed as remaining BRD9 protein level at 10 nM incubated for 2 hrs by Western blot analysis relative to control; assay type: cell-based; outline: as §1
[27] = molecular target: T2, von Hippel-Lindau disease tumor suppressor/Bromodomain-containing protein 9 (Homo sapiens); assay: PROTAC activity at VHL/BRD9 in human Ri-1 cells assessed as remaining BRD9 protein level at 1 uM incubated for 8 hrs by Western blot analysis relative to control; assay type: cell-based; outline: as §1
[28] = molecular target: T1, von Hippel-Lindau disease tumor suppressor/Bromodomain-containing protein 7 (Homo sapiens); assay: PROTAC activity at VHL/BRD7 in human Ri-1 cells assessed as remaining BRD7 protein level at 10000 nM incubated for 2 hrs by Western blot analysis relative to control; assay type: cell-based; outline: as §1
[29] = molecular target: T1, von Hippel-Lindau disease tumor suppressor/Bromodomain-containing protein 7 (Homo sapiens); assay: PROTAC activity at VHL/BRD7 in human Ri-1 cells assessed as remaining BRD7 protein level at 10 nM incubated for 8 hrs by Western blot analysis relative to control; assay type: cell-based; outline: as §1
[30] = molecular target: T2, von Hippel-Lindau disease tumor suppressor/Bromodomain-containing protein 9 (Homo sapiens); assay: PROTAC activity at VHL/BRD9 in human Ri-1 cells assessed as remaining BRD9 protein level at 10 nM incubated for 24 hrs by Western blot analysis relative to control; assay type: cell-based; outline: as §1
[31] = molecular target: T2, von Hippel-Lindau disease tumor suppressor/Bromodomain-containing protein 9 (Homo sapiens); assay: PROTAC activity at VHL/BRD9 in human Ri-1 cells assessed as remaining BRD9 protein level at 10 nM incubated for 4 hrs by Western blot analysis relative to control; assay type: cell-based; outline: as §1
[32] = molecular target: T1, von Hippel-Lindau disease tumor suppressor/Bromodomain-containing protein 7 (Homo sapiens); assay: PROTAC activity at VHL/BRD7 in human Ri-1 cells assessed as remaining BRD7 protein level at 100 nM incubated for 24 hrs by Western blot analysis relative to control; assay type: cell-based; outline: as §1

T1 sequence (P40337 whole entry, looked up): as the sequence (P40337 whole entry, looked up) above
T1 sequence (Q9NPI1 whole entry, looked up): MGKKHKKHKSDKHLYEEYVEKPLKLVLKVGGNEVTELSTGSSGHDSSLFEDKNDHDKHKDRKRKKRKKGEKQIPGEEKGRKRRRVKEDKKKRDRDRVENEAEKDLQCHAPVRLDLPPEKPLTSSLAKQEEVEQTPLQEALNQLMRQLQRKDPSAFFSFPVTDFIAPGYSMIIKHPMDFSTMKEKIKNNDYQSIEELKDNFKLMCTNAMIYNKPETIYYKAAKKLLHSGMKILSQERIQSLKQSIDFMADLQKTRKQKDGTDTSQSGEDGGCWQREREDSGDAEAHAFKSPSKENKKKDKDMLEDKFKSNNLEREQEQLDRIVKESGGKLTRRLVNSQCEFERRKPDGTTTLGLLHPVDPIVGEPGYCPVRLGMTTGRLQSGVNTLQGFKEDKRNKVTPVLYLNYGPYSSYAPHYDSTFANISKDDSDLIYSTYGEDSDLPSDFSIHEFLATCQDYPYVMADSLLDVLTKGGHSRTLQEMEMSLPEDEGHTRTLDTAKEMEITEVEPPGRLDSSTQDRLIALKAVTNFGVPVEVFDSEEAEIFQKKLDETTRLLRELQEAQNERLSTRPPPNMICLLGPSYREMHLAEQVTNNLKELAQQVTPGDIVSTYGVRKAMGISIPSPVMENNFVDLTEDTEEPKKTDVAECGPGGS

Activity [1]: 109%
Activity [2]: 10%
Activity [3]: inactive
Activity [4]: 7%
Activity [5]: inactive
Activity [6]: 5%
Stability [7]: Stable
Activity [8]: 89%
Activity [9]: 10%
Stability [10]: Stable
Activity [11]: 98%
Activity [12]: 10%
deltaG [13]: -21.7 kcal/mol
Stability [14]: Stable
Emax [15]: > 90%
Activity [16]: inactive
Activity [17]: 12%
Activity [18]: 2%
Activity [19]: 38%
Activity [20]: 62%
Stability [21]: Stable
Activity [22]: 92%
Activity [23]: 34%
Activity [24]: 8%
Activity [25]: Active
Activity [26]: 35%
Activity [27]: 16%
Activity [28]: 75%
Activity [29]: 33%
Activity [30]: 17%
Activity [31]: 31%
Activity [32]: 4%
Structure (SMILES): COc1cc(-c2cn(C)c(=O)c3cnccc23)cc(OC)c1CN1CCN(CCCCCOc2cc(-c3scnc3C)ccc2CNC(=O)[C@@H]2C[C@@H](O)CN2C(=O)[C@@H](NC(=O)C2(F)CC2)C(C)(C)C)CC1
IC50 (A204): 39.8 nM
IC50 (EOL1): 3.39 nM

Source: ChEMBL document CHEMBL5260840 (J Med Chem, 2019)
